Results reported in ChEMBL document CHEMBL4422698, “Wortmannin and Wortmannine Analogues from an Undescribed Niesslia sp” (2019).
Converted amounts (≈) assume the structure as drawn. The source made the active and inactive calls. The calls are words filed in the database; no cut-off is given here.

Legend:
Staphylococcus aureus = test: Antibacterial activity against Staphylococcus aureus ATCC 43330 assessed as zone of inhibition at 50 ug/disk by disk diffusion method; format: functional, organism-based
Procedure, shortened: (§1)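 Agar disk diffusion zone-of-inhibition assay on C. albicans ATCC 10231, C. neoformans H99 and S. aureus ATCC 43330, run per NCCLS recommendations. Compound applied at 50 μg/disk, amphotericin B control at 25 μg/disk. Inhibition zone diameter recorded in mm.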

Cryptococcus neoformans [1] = test: Antifungal activity against Cryptococcus neoformans H99 assessed as zone of inhibition at 50 ug/disk by disk diffusion method; format: functional; conditions: for zone of inhibition at 50 µg/disc: var grubii H99, read-out: IZ; for inhibition zone (IZ): var grubii H99; procedure, shortened: as §1
Candida albicans [2] = test: Antifungal activity against Candida albicans ATCC 10231 assessed as zone of inhibition at 50 ug/disk by disk diffusion method; format: functional; conditions: for zone of inhibition at 50 µg/disc: read-out: IZ; procedure, shortened: as §1
Aspergillus fumigatus = test: Antifungal activity against Aspergillus fumigatus measured after 48 hrs by broth microdilution method; format: functional
Procedure, shortened: (§2)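 NCCLS serial broth microdilution in RPMI-1640 with 0.165 M MOPS, pH 7.0. Compounds dissolved in DMSO and serially diluted in the medium. MIC-50 taken spectrophotometrically as the lowest concentration giving 50% growth inhibition versus the untreated control. Read at 48 h for C. albicans and A. fumigatus, 72 h for C. neoformans.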

Candida albicans [3] = test: Antifungal activity against Candida albicans ATCC 10231 measured after 48 hrs by broth microdilution method; format: functional; conditions: ATCC 10231, 48 h; procedure, shortened: as §2
Cryptococcus neoformans [4] = test: Antifungal activity against Cryptococcus neoformans H99 measured after 72 hrs by broth microdilution method; format: functional; conditions: var grubii H99 ; procedure, shortened: as §2
Candida albicans [5] = test: Antifungal activity against Candida albicans ATCC 10231 at 25 uM measured after 24 hrs
[6] = system: Schizosaccharomyces pombe; test: Ratio of MIC50 for Schizosaccharomyces pombe isolate MJ1682 harboring efflux mutant to MIC50 for Schizosaccharomyces pombe SAK1; format: functional
Procedure, shortened: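 S. pombe efflux mutant MJ1682 (caf5::bsdR pap1-del pmd1-del mfs1-del bfr1-del) and wild-type SAK1 grown in YES medium for 72 h with serially diluted compound. Viability read on a plate reader with Alamar Blue, itraconazole as positive control. Ratio of the MIC50 of the mutant to that of the wild type.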

Candida albicans [7] = test: Antifungal activity against Candida albicans ATCC 10231 assessed as zone of inhibition at 25 ug/disk by disk diffusion method; format: functional; conditions: read-out: IZ
Cryptococcus neoformans [8] = test: Antifungal activity against Cryptococcus neoformans H99 assessed as zone of inhibition at 25 ug/disk by disk diffusion method; format: functional; conditions: var grubii H99, read-out: IZ; procedure, shortened: as §1

Row | Structure (SMILES) | inhibition zone (IZ) (Staphylococcus aureus) | inhibition zone (IZ) (Cryptococcus neoformans [1]) | inhibition zone (IZ) (Candida albicans [2]) | further results
1 | COC[C@H]1OC(=O)c2coc3c2[C@@]1(C)C1=C(C3=O)[C@@H]2CCC(=O)[C@@]2(C)C[C@H]1OC(=O)C(C)C | inactive |  |  | zone of inhibition at 50 µg/disc (Cryptococcus neoformans [1]): 13 mm; zone of inhibition at 50 µg/disc (Candida albicans [2]): 25 mm
2 | CCC(C)C(=O)O[C@@H]1C[C@]2(C)C(=O)CC[C@H]2C2=C1[C@@]1(C)[C@@H](COC)OC(=O)[C@@H]3[C@H](O)NC(=O)[C@@]31C2=O (stereo not given in full) | inactive | inactive | inactive | 
3 | COC[C@H]1OC(=O)[C@@H]2[C@@H](O)NC(=O)[C@@]23C(=O)C2=C([C@H](OC(=O)C(C)C)C[C@]4(C)C(=O)CC[C@@H]24)[C@@]13C | inactive | inactive | inactive | 
4 | CCC(C)C(=O)O[C@@H]1C[C@]2(C)C(=O)CC[C@H]2C2=C1[C@]1(C)c3c(coc3C2=O)C(=O)O[C@@H]1COC (stereo not given in full) | inactive |  |  | MIC50 (Aspergillus fumigatus): 200 µM (≈ 94.1 µg/mL); MIC50 (Candida albicans [3]): 200 µM (≈ 94.1 µg/mL); MIC50 (Cryptococcus neoformans [4]): 100 µM (≈ 47.1 µg/mL); zone of inhibition at 50 µg/disc (Cryptococcus neoformans [1]): 16 mm; Activity (Candida albicans [5]): Active; zone of inhibition at 50 µg/disc (Candida albicans [2]): 25 mm; Ratio [6]: 0.1
5 | CCC(C)C(=O)O[C@@H]1C[C@]2(C)C(=O)CC[C@H]2C2=C1[C@@]1(C)[C@@H](COC)OC(=O)[C@@H]3[C@@H](O)NC(=O)[C@@]31C2=O (stereo not given in full) | inactive | inactive | inactive | 
6 | COC[C@H]1OC(=O)[C@@H]2[C@H](O)NC(=O)[C@@]23C(=O)C2=C([C@H](OC(=O)C(C)C)C[C@]4(C)C(=O)CC[C@@H]24)[C@@]13C | inactive | inactive | inactive | 
7 | C[C@@H]1[C@H](O)[C@@H](C)/C=C/C=C/C=C/C=C/C=C/C=C/C=C/[C@H](O[C@@H]2O[C@H](C)[C@@H](O)[C@H](N)[C@@H]2O)C[C@@H]2O[C@](O)(C[C@@H](O)C[C@@H](O)[C@H](O)CC[C@@H](O)C[C@@H](O)CC(=O)O[C@H]1C)C[C@H](O)[C@H]2C(=O)O [AMPHOTERICIN B] |  |  |  | zone of inhibition at 25 µg/disc (Candida albicans [7]): 10 mm; zone of inhibition at 25 µg/disc (Cryptococcus neoformans [8]): 13 mm
